# Reference: ChEMBL document CHEMBL1153988 (J Med Chem, 2009)
# Key:
# [1] = tested on: Rattus norvegicus; assay: Anticonvulsant activity in po dosed albino Sprague-Dawley rat assessed as protection against scMet-induced seizures; type: functional
# Outline: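 Male Sprague-Dawley albino rats (100-150 g) were dosed orally in 0.5% methylcellulose and tested by MES or by sc pentylenetetrazol (2.82% in 0.9% saline). Doses were varied to give 3-4 points between 0% and 100% protection. ED50 and 95% confidence intervals came from probit analysis.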
# [2] = tested on: Mus musculus; assay: Anticonvulsant activity in ip dosed CF1 albino mouse assessed as protection against 44 mA-current-induced seizure by 6Hz psychomotor seizure test; type: functional
# Outline: (§1)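 In the 6 Hz psychomotor seizure test, male CF no. 1 albino mice (18-25 g) received the compound ip in 0.5% methylcellulose. Stimulation was at 32 or 44 mA. Doses were varied to give 3-4 points between 0% and 100% protection, and ED50 with 95% confidence interval came from probit analysis.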
# [3] = tested on: Mus musculus; assay: Teratogenic effect in SWV mouse assessed as number of litters at 600 mg/kg, ip administered on morning of day 8 of gestation; type: toxicity, organism-based; parameters: dose 600 mg/kg, route intraperitoneal; settings: in vivo
# Outline: (§2)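 Inbred SWV mouse strain, highly susceptible to valproate-induced neural tube defects. Each pregnant dam received a single ip injection on gestation day 8.5. Test compounds spanned 1.8-4.2 mmol/kg, the reference drug was given as its sodium salt, and controls received 25% aqueous Cremophor EL. Groups were compared by Fisher's exact test (p < 0.05).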
# [4] = tested on: Mus musculus; assay: Teratogenic effect in SWV mouse assessed as number of litters at 452 mg/kg, ip administered on morning of day 8 of gestation; type: toxicity, organism-based; parameters: dose 452 mg/kg, route intraperitoneal; settings: in vivo; outline: as §2
# [5] = tested on: Mus musculus; assay: Teratogenic effect in SWV mouse assessed as number of litters at 301 mg/kg, ip administered on morning of day 8 of gestation; type: toxicity, organism-based; parameters: dose 301 mg/kg, route intraperitoneal; settings: in vivo; outline: as §2
# [6] = tested on: Mus musculus; assay: Teratogenic effect in SWV mouse assessed as number of implants at 600 mg/kg, ip administered on morning of day 8 of gestation; type: toxicity, organism-based; parameters: dose 600 mg/kg, route intraperitoneal; settings: in vivo; outline: as §2
# [7] = tested on: Mus musculus; assay: Teratogenic effect in SWV mouse assessed as number of implants at 452 mg/kg, ip administered on morning of day 8 of gestation; type: toxicity, organism-based; parameters: dose 452 mg/kg, route intraperitoneal; settings: in vivo; outline: as §2
# [8] = tested on: Mus musculus; assay: Teratogenic effect in SWV mouse assessed as number of implants at 301 mg/kg, ip administered on morning of day 8 of gestation; type: toxicity, organism-based; parameters: dose 301 mg/kg, route intraperitoneal; settings: in vivo; outline: as §2
# [9] = tested on: Mus musculus; assay: Teratogenic effect in SWV mouse assessed as resorptions at 600 mg/kg, ip administered on morning of day 8 of gestation; type: toxicity, organism-based; parameters: dose 600 mg/kg, route intraperitoneal; settings: in vivo; outline: as §2
# [10] = tested on: Mus musculus; assay: Teratogenic effect in SWV mouse assessed as resorptions at 452 mg/kg, ip administered on morning of day 8 of gestation; type: toxicity, organism-based; parameters: dose 452 mg/kg, route intraperitoneal; settings: in vivo; outline: as §2
# [11] = tested on: Mus musculus; assay: Teratogenic effect in SWV mouse assessed as resorptions at 301 mg/kg, ip administered on morning of day 8 of gestation; type: toxicity, organism-based; parameters: dose 301 mg/kg, route intraperitoneal; settings: in vivo; outline: as §2
# [12] = tested on: Mus musculus; assay: Teratogenic effect in SWV mouse assessed as live fetuses at 600 mg/kg, ip administered on morning of day 8 of gestation; type: toxicity, organism-based; parameters: dose 600 mg/kg, route intraperitoneal; settings: in vivo; outline: as §2
# [13] = tested on: Mus musculus; assay: Teratogenic effect in SWV mouse assessed as live fetuses at 452 mg/kg, ip administered on morning of day 8 of gestation; type: toxicity, organism-based; parameters: dose 452 mg/kg, route intraperitoneal; settings: in vivo; outline: as §2
# [14] = tested on: Mus musculus; assay: Teratogenic effect in SWV mouse assessed as live fetuses at 301 mg/kg, ip administered on morning of day 8 of gestation; type: toxicity, organism-based; parameters: dose 301 mg/kg, route intraperitoneal; settings: in vivo; outline: as §2
# [15] = tested on: Mus musculus; assay: Teratogenic effect in SWV mouse assessed as dead fetuses at 600 mg/kg, ip administered on morning of day 8 of gestation; type: toxicity, organism-based; parameters: dose 600 mg/kg, route intraperitoneal; settings: in vivo
# [16] = tested on: Mus musculus; assay: Teratogenic effect in SWV mouse assessed as dead fetuses at 452 mg/kg, ip administered on morning of day 8 of gestation; type: toxicity, organism-based; parameters: dose 452 mg/kg, route intraperitoneal; settings: in vivo
# [17] = tested on: Mus musculus; assay: Teratogenic effect in SWV mouse assessed as dead fetuses at 301 mg/kg, ip administered on morning of day 8 of gestation; type: toxicity, organism-based; parameters: dose 301 mg/kg, route intraperitoneal; settings: in vivo
# [18] = tested on: Mus musculus; assay: Teratogenic effect in VPA-induced SWV mouse assessed as fetuses with neural tube deffects at 301 mg/kg, ip administered on morning of day 8 of gestation; type: toxicity, organism-based; parameters: dose 301 mg/kg, route intraperitoneal; settings: in vivo; outline: as §2
# [19] = tested on: Mus musculus; assay: Neurotoxicity in ip dosed CF1 albino mouse assessed as minimal motor impairment; type: toxicity, organism-based; settings: mouse, in vivo
# Outline: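 Mice: male CF no. 1 albino (18-25 g), ip dosing in 0.5% methylcellulose. Minimal motor impairment was scored, with doses varied to give four points between no impairment and all animals impaired.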
# [20] = tested on: Mus musculus; assay: Anticonvulsant activity in ip dosed CF1 albino mouse assessed as protection against 32 mA current-induced seizure by 6Hz psychomotor seizure test; type: functional; outline: as §1
# [21] = organism: Mus musculus; assay: Protective index, ratio of TD50 for CF1 albino mouse to ED50 for 32 mA current-induced CF1 albino mouse seizure model; type: functional
# Outline: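 Protective index is the mouse TD50 (minimal motor impairment) divided by the 6 Hz test ED50 at 32 or 44 mA. Male CF no. 1 mice were dosed ip in 0.5% methylcellulose, and values came from probit analysis.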
compound,measurement,setting,value
CCCC(CCC)C(=O)O [VALPROIC ACID],ED50,[1],646 mg/kg
same,ED50,[2],310 mg/kg
same,Activity,[3],13
same,Activity,[4],13
same,Activity,[5],12
same,Activity,[6],131
same,Activity,[7],160
same,Activity,[8],154
same,Activity,[9],7.6%
same,Activity,[10],11.3%
same,Activity,[11],11%
same,Activity,[12],81.7%
same,Activity,[13],88.1%
same,Activity,[14],86.4%
same,Activity,[15],10.7%
same,Activity,[16],0.6%
same,Activity,[17],2.6%
same,Activity,[18],1.5%
CC1(C)C(C(N)=O)C1(C)C,ED50,[19],99 mg/kg
same,ED50,[20],72 mg/kg
same,PI,[21],1.4
same,ED50,[2],> 200 mg/kg
